The source made the active and inactive calls. The rule behind the calls is not given here.
How the values were obtained:
[1] = test system: Aspergillus fumigatus; test: Induction of change in BYS1 domain protein, putative protein level in iTRAQ-121 labelled cell wall fraction of drug-susceptible Aspergillus fumigatus KU80 delta-akuB at 0.12 ug/ml after 48 hrs in YPD medium by MS (MS/MS) analysis relative to control
[2] = test system: Aspergillus fumigatus; test: Induction of change in 4-hydroxyphenylpyruvate dioxygenase, putative protein level in iTRAQ-116 labelled secreted fraction of drug-susceptible Aspergillus fumigatus KU80 delta-akuB at 0.12 ug/ml after 48 hrs in YPD medium by MS (MS/MS) analysis relative to control; format: functional
Outline: (§1)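 Conidia at 1 × 10⁵/ml grown shaking at 37°C in YPD with or without 0.12 μg/ml caspofungin; mycelia filtered at 24 or 48 h. Secreted fraction taken from the filtrate; cell wall/plasma membrane pellet recovered after French-press lysis and a 5,000 × g spin. Proteins trypsin-digested and iTRAQ-labelled, drug vs no-drug channels at each time, then 2D LC-MS/MS. Protein ratio is the median of ratios from uniquely assigned peptides after median normalization.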

[3] = test system: Aspergillus fumigatus; test: Induction of change in C2H2 transcription factor (Rpn4), putative gene expression in drug-susceptible Aspergillus fumigatus KU80 delta-akuB at 0.12 ug/ml after 48 hrs in YPD medium by microarray analysis relative to control; format: functional
Outline: (§2)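 Mycelia grown in YPD ± 0.12 μg/ml caspofungin (1 × 10⁵ conidia/ml, 37°C, shaking) and harvested at 24 or 48 h. Total RNA extracted, DNase-treated and quality-checked; 2 μg labelled per TIGR SOP M007 and hybridized to whole-genome arrays. Three independent experiments with dye flip (6 replicates); drug vs untreated fold change.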

[4] = test system: Aspergillus fumigatus; test: Induction of change in ribosomal protein L29/heparin/heparan sulfate interacting gene expression in drug-susceptible Aspergillus fumigatus KU80 delta-akuB at 0.12 ug/ml after 24 hrs in YPD medium by microarray analysis relative to control; format: functional
Outline: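 Mycelia grown from 1 × 10⁵ conidia/ml in YPD at 37°C, 225 rpm, with or without 0.12 μg/ml caspofungin. Total RNA extracted, DNase-treated; 2 μg labelled per TIGR SOP M007 for whole-genome array hybridization. Three independent experiments with dye flip (6 replicates); >2-fold change deemed significant.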

[5] = test system: Aspergillus fumigatus; test: Induction of change in ThiJ/PfpI family protein level in iTRAQ-118 labelled cell wall fraction of drug-resistant Aspergillus fumigatus EMFR-S678P at 0.12 ug/ml after 24 hrs in YPD medium by MS (MS/MS) analysis relative to control; format: functional
Outline: (§3)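 Conidia at 1 × 10⁵/ml were grown at 37°C, shaking at 225 rpm, in YPD with or without 0.12 μg/ml caspofungin for 24 or 48 h. The culture filtrate was kept as the secreted fraction. Mycelia were lysed by French press in HEPES/glycerol/EDTA/PMSF/DTT buffer, and the 5,000 × g pellet was washed to give CW/PM. Proteins were reduced, alkylated and trypsin-digested at 37°C overnight, then iTRAQ-labelled and run by 2D LC-MS/MS. Ratios are the median of unique-peptide ratios, median-normalized, versus the no-drug control.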

[6] = test system: Aspergillus fumigatus; test: Induction of change in eukaryotic translation elongation factor 1 subunit Eef1-beta, putative protein level in iTRAQ-116 labelled secreted fraction of drug-resistant Aspergillus fumigatus EMFR-S678P at 0.12 ug/ml after 48 hrs in YPD medium by MS (MS/MS) analysis relative to control; format: functional
Outline: as §3

[7] = test system: Aspergillus fumigatus; test: Induction of change in 40S ribosomal protein S3Ae protein level in iTRAQ114 labelled cell wall fraction of drug-resistant Aspergillus fumigatus EMFR-S678P at 0.12 ug/ml after 24 hrs in YPD medium by MS (MS/MS) analysis relative to control; format: functional
Outline: as §3

[8] = test system: Aspergillus fumigatus; test: Induction of change in 14-alpha sterol demethylase Cyp51A protein level in iTRAQ-118 labelled cell wall fraction of drug-resistant Aspergillus fumigatus EMFR-S678P at 0.12 ug/ml after 24 hrs in YPD medium by MS (MS/MS) analysis relative to control; format: functional, organism-based
Outline: as §3

[9] = test system: Aspergillus fumigatus; test: Induction of change in ribosomal protein L14 protein level in iTRAQ114 labelled secreted fraction of drug-susceptible Aspergillus fumigatus KU80 delta-akuB at 0.12 ug/ml after 24 hrs in YPD medium by MS (MS/MS) analysis relative to control; format: functional
Outline: (§4)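 Conidia (1 × 10⁵/ml) grown in YPD, 37°C, 225 rpm, ± 0.12 μg/ml caspofungin; filtrate taken as secreted fraction, French-press lysate 5,000 × g pellet as cell wall/plasma membrane. Trypsin digests 8-plex iTRAQ-labelled (drug-free channels as references), pooled, 2D-chromatography, MS/MS. Median-normalized; protein ratio = median of unique-peptide ratios, log2 normalized.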

[10] = test system: Aspergillus fumigatus; test: Induction of change in ubiquinol-cytochrome C reductase complex core protein 2, putative protein level in iTRAQ-118 labelled cell wall fraction of drug-susceptible Aspergillus fumigatus KU80 delta-akuB at 0.12 ug/ml after 24 hrs in YPD medium by MS (MS/MS) analysis relative to control; format: functional
Outline: as §4

[11] = test system: Aspergillus fumigatus; test: Induction of change in allergen Asp F4 protein level in iTRAQ114 labelled secreted fraction of drug-resistant Aspergillus fumigatus EMFR-S678P at 0.12 ug/ml after 24 hrs in YPD medium by MS (MS/MS) analysis relative to control; format: functional, organism-based
Outline: as §3

[12] = test system: Aspergillus fumigatus; test: Induction of change in 60s ribosomal protein yl6 protein level in iTRAQ114 labelled cell wall fraction of drug-susceptible Aspergillus fumigatus KU80 delta-akuB at 0.12 ug/ml after 24 hrs in YPD medium by MS (MS/MS) analysis relative to control; format: functional
Outline: as §1

[13] = test system: Aspergillus fumigatus; test: Induction of change in cytochrome c protein level in iTRAQ114 labelled secreted fraction of drug-susceptible Aspergillus fumigatus KU80 delta-akuB at 0.12 ug/ml after 24 hrs in YPD medium by MS (MS/MS) analysis relative to control; format: functional
Outline: as §1

[14] = test system: Aspergillus fumigatus; test: Antifungal activity against drug-resistant Aspergillus fumigatus EMFR-S678P assessed as change in hyphal morphology by RPMI medium; format: functional; details: read-out: MEC
Outline: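 CLSI M38-A2 broth microdilution, run in triplicate in RPMI or YPD medium as the line specifies. Caspofungin was dissolved in sterile water. The minimum effective concentration (MEC) was the lowest concentration giving a significant change in hyphal morphology visible to the eye.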

[15] = test system: Aspergillus fumigatus; test: Induction of change in pyruvate decarboxylase PdcA, putative protein level in iTRAQ-118 labelled cell wall fraction of drug-susceptible Aspergillus fumigatus KU80 delta-akuB at 0.12 ug/ml after 24 hrs in YPD medium by MS (MS/MS) analysis relative to control; format: functional
Outline: as §4

[16] = test system: Aspergillus fumigatus; test: Induction of change in citrate synthase, eukaryotic protein level in iTRAQ-116 labelled cell wall fraction of drug-susceptible Aspergillus fumigatus KU80 delta-akuB at 0.12 ug/ml after 48 hrs in YPD medium by MS (MS/MS) analysis relative to control; format: functional
Outline: as §1

[17] = test system: Aspergillus fumigatus; test: Induction of change in Ribosomal protein S21e gene expression in drug-susceptible Aspergillus fumigatus KU80 delta-akuB at 0.12 ug/ml after 24 hrs in YPD medium by microarray analysis relative to control; format: functional
Outline: as §2

For `CC[C@H](C)C[C@H](C)CCCCCCCCC(=O)N[C@H]1C[C@@H](O)[C@@H](NCCN)NC(=O)[C@@H]2[C@@H](O)CCN2C(=O)[C@H]([C@H](O)CCN)NC(=O)[C@H]([C@H](O)[C@@H](O)c2ccc(O)cc2)NC(=O)[C@@H]2C[C@@H](O)CN2C(=O)[C@H]([C@@H](C)O)NC1=O` [CASPOFUNGIN], which “fold change (FC)” value [1] is on record?
The value was -2.5.

And the “fold change (FC)” value [2]?
The value was greater than -16.

And the “fold change (FC)” value [3]?
Its value is -2.4.

And the “fold change (FC)” value [4]?
The value was 6.5.

What about the “fold change (FC)” value [5] of the same compound?
The value was 1.23.

And the “fold change (FC)” value [6]?
Its value is -1.74.

What about the “fold change (FC)” value [7] of the same compound?
Its value is 1.07.

And the Activity [8]?
Its Activity is “inactive”.

And the “fold change (FC)” value [9]?
The value was -1.1.

And the “fold change (FC)” value [10]?
Its value is -2.

What about the Activity [11] of the same compound?
Its Activity is “inactive”.

What about the “fold change (FC)” value [12] of the same compound?
Its value is 1.6.

And the “fold change (FC)” value [13]?
The value was -2.6.

What about the minimal effective concentration [14] of the same compound?
Its minimal effective concentration is greater than 16 µg/mL.

And the “fold change (FC)” value [15]?
Its value is -2.3.

And the “fold change (FC)” value [16]?
The value was -1.2.

And the “fold change (FC)” value [17]?
Its value is 3.6.
